Active and inactive are the calls of the source. Non-standard residues stand in square brackets, D forms with d. Residues, ends and D or L forms follow the SMILES beside them. ξ: configuration not given here. *: point of attachment. Benzoyl(2-OMe,5-SO2F) = COc1ccc(S(=O)(=O)F)cc1C(=O)*; Benzoyl(3-SO2F) = O=C(c1cccc(S(=O)(=O)F)c1)*; Benzoyl(4-SO2F) = O=C(c1ccc(S(=O)(=O)F)cc1)*; X1 = Cc1ccc(S(=O)(=O)F)cc1C(=O)*; hSer = N[C@@H](CCO)C(=O)O; Nle = CCCC[C@H](N)C(=O)O; Dap = NC[C@H](N)C(=O)O; ξAbu = CCC(N)C(=O)O Some results are limits rather than exact numbers.

Data set [1] deals with T1, Induced myeloid leukemia cell differentiation protein Mcl-1 (Homo sapiens, UniProt Q07820). Nature of the data set: Inhibition of human Mcl-1 (172 to 323 residues) expressed in Escherichia coli BL21 using biotinylated-BH3 peptide as substrate measured after 2 hrs by DELFIA displacement assay.
T1 sequence (Q07820 whole entry, the tested form may be a part): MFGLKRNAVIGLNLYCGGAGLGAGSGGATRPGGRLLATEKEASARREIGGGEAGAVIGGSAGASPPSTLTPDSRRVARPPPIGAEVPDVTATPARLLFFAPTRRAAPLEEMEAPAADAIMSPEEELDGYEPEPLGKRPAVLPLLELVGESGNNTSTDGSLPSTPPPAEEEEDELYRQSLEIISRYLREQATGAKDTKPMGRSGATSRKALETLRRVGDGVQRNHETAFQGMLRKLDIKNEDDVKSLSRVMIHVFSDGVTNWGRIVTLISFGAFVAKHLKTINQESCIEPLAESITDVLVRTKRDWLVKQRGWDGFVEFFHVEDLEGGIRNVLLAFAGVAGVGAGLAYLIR
In data set [2] the target is T1, Induced myeloid leukemia cell differentiation protein Mcl-1. Nature of the data set: Degradation of human Mcl-1 in A549 cells assessed as decrease in Mcl-1 protein levels with DMSO for 1 hr by spiking cell lysate assay. Type of data set: cell-based. In outline: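 A549 cells (Ham's F-12/GlutaMAX, 10% FBS, PenStrep, 0.5 μg/mL puromycin) were lysed 20 min on ice in Tris pH 7.4/Triton/deoxycholate/SDS/IGEPAL/EDTA buffer with protease and phosphatase inhibitors, then centrifuged. Protein-quantified supernatants were incubated 1 h at 37 °C with DMSO or 100 μM agent. Immunoblot used PVDF, anti-Mcl-1 and anti-β-tubulin (4 °C overnight), and ECL.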

Data set [3] addresses T2, Bcl-2-related protein A1 (Homo sapiens) (UniProt Q16548).
T2 sequence (whole entry): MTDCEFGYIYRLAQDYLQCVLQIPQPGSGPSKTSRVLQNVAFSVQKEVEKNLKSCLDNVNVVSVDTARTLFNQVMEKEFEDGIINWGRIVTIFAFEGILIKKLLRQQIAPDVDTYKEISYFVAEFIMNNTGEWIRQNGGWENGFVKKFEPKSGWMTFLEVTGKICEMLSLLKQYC
Nature of the data set: Binding affinity to human Bfl-1 assessed as covalent adduct formation by measuring band shift at 100 uM measured after 2 hrs by SDS-PAGE analysis. A digest of the protocol: (§1)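 Protein (hMcl-1 His-tagged construct, or His-tagged hBfl-1 residues 1–149) at 10 μM was incubated with or without agent at 100 μM for 2 h at room temperature in 25 mM TRIS pH 7.5, 150 mM NaCl, 1 mM DTT. Samples were run on 12% Bis-Tris SDS-PAGE with MOPS running buffer and Coomassie-type stained.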

Data set [4] in a line: Stability of the compound in pH 7.4 buffer assessed as half life by one-dimensional 1H-NMR analysis. It counts as physicochemical.
A short description of data set [5]: Stability of the compound in pH 7.4 buffer assessed as intact compound after 3.5 hrs by one-dimensional 1H-NMR analysis. Type of data set: physicochemical. The settings on record: read-out: Stability.
Data set [6] has as its target T3, Bcl-2-related protein A1 (Homo sapiens, UniProt Q16548).
T3 sequence (Q16548 whole entry): T2 sequence (whole entry)
Nature of the data set: Inhibition of human Bfl-1 (1 to 149 residues) expressed in Rosetta-gami (DE3) using biotinylated-BH3 peptide as substrate measured after 2 hrs by DELFIA displacement assay.

Data set [7] concerns the target T1, Induced myeloid leukemia cell differentiation protein Mcl-1. As to the kind of experiment: Binding affinity to human Mcl-1 in human A549 cells assessed as denaturation thermal shift at 100 uM by cellular thermal shift assay. Type of data set: cell-based. In outline: (§2)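 Cellular thermal shift: one million A549 cells were plated overnight and treated 1 h with 1% DMSO or 100 μM agent. Cells were harvested, protease inhibitors added, and heated 3 min at various temperatures. After lysis, the supernatant was analysed by western blot for Mcl-1.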

The test system of data set [8] is A549. Nature of the data set: Prevention of thermal denaturation of proteins in human A549 cells assessed as rescue of protein level at 100 uM by Western blotting analysis. It counts as functional, cell-based. In outline: as §2
Background: A western blot detects proteins with antibodies after separation by electrophoresis.

For data set [9], the target named is T1, Induced myeloid leukemia cell differentiation protein Mcl-1. Nature of the data set: Inhibition of human Mcl-1 assessed as inhibition constant by DELFIA displacement assay. In outline: (§3)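 His-tagged hMcl-1 (16 nM) and Eu-N1 anti-6xHis antibody (22.2 ng/well) were pre-bound for 2 h to streptavidin wells coated with biotinylated BIM BH3 peptide (600 ng/mL). Test peptide was then added for 0–40 min at RT, followed by washing, enhancement solution and time-resolved fluorescence at ex 340/em 615 nm. kobs was taken from the slope of % inhibition versus time. Ki and kinact came from a hyperbolic fit of kobs against concentration.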

For data set [10] the target is unchanged. As to the kind of experiment: Binding affinity to human Mcl-1 assessed as covalent adduct formation by measuring increase in molecular weight at 100 uM by mass spectrometry analysis.
Data set [11] has the same target. Nature of the data set: Binding affinity to human Mcl-1 assessed as covalent adduct formation by measuring band shift at 100 uM measured after 2 hrs by SDS-PAGE analysis. In outline: as §1
In data set [12] the test system is A549. As to the kind of experiment: Induction of decrease in human Mcl-1 level in A549 cells measured up to 100 uM in presence of carfilzomib treated for 2 hrs by Western blot analysis. It counts as functional, cell-based. In outline:
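A549 cells were treated 2 h with DMSO, 50 or 100 μM agent, with or without 30 min pre-treatment with 1 μM carfilzomib. Lysates were immunoblotted for Mcl-1 and β-tubulin. Densitometry gave Mcl-1 relative to β-tubulin from two independent experiments. Significance was by one-way ANOVA with Dunnett post-test.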

In data set [13] the target is T1, Induced myeloid leukemia cell differentiation protein Mcl-1. As to the kind of experiment: Inhibition of human Mcl-1 assessed as Kinact by DELFIA displacement assay. In outline: as §3

Broadly, the IC50 is the concentration that gives 50% inhibition. What is called half-life is the time needed for the level to fall by half in the phase considered. For orientation: Ki means a measure of affinity in units of concentration, obtained from inhibition or displacement. On to `CC[C@H](C)[C@H](NC(=O)[C@H](CCCNC(=N)N)NC(=O)[C@H](CCCNC(=N)N)NC(=O)[C@H](CC(C)C)NC(=O)[C@H](CCC(N)=O)NC(=O)[C@H](CCC(=O)O)NC(=O)[C@H](C)NC(=O)[C@@H](NC(=O)[C@H](CNC(=O)c1cc(S(=O)(=O)F)ccc1OC)NC(C)=O)[C@@H](C)CC)C(=O)NCC(=O)N[C@@H](CC(=O)O)C(=O)N[C@@H](CCCNC(=N)N)C(=O)N[C@@H](Cc1ccccc1)C(N)=O` (Ac-[Dap](Benzoyl(2-OMe,5-SO2F))IAEQLRRIGDRF-NH2), for which the results for the IC50 in [1] and in data set [6] were 23.6 nM and greater than 250 nM, respectively. For the same compound, the outcome in data set [2], in data set [3], in [7] and in [8] was inactive. Further, in data set [4], the half-life was greater than 3.5 h. Besides, in data set [5], the remaining at 3.5 h turned out to be 100%. Also, the Ki in [9] came out at 17 nM. The result in [10], in [11] and in [12] was Active. In addition, the Kinact in data set [13] is 0.943 min⁻¹.

With `CC[C@H](C)[C@H](NC(=O)[C@H](CCCNC(=N)N)NC(=O)[C@H](CCCNC(=N)N)NC(=O)[C@H](CC(C)C)NC(=O)[C@H](CCC(N)=O)NC(=O)[C@H](CCC(=O)O)NC(=O)[C@H](C)NC(=O)[C@@H](NC(=O)[C@H](CNC(=O)c1cccc(S(=O)(=O)F)c1)NC(C)=O)[C@@H](C)CC)C(=O)NCC(=O)N[C@@H](CC(=O)O)C(=O)N[C@@H](CCCNC(=N)N)C(=O)N[C@@H](Cc1ccccc1)C(N)=O` (Ac-[Dap](Benzoyl(3-SO2F))IAEQLRRIGDRF-NH2), the IC50 in data set [1] was 23 nM; in data set [6], greater than 400 nM.

Consider `CC[C@H](C)[C@H](NC(=O)[C@H](CCCNC(=N)N)NC(=O)[C@H](CCCNC(=N)N)NC(=O)[C@H](CC(C)C)NC(=O)[C@H](CCC(N)=O)NC(=O)[C@H](CCC(=O)O)NC(=O)[C@H](C)NC(=O)[C@@H](NC(=O)[C@H](CNC(=O)c1ccc(S(=O)(=O)F)cc1)NC(C)=O)[C@@H](C)CC)C(=O)NCC(=O)N[C@@H](CC(=O)O)C(=O)N[C@@H](CCCNC(=N)N)C(=O)N[C@@H](Cc1ccccc1)C(N)=O` (Ac-[Dap](Benzoyl(4-SO2F))IAEQLRRIGDRF-NH2), for which the IC50 in [1] is 94 nM; in [6] it was greater than 5000 nM.

Consider `CC[C@H](C)[C@H](NC(=O)[C@H](CCCNC(=N)N)NC(=O)[C@H](CCCNC(=N)N)NC(=O)[C@H](CC(C)C)NC(=O)[C@H](CCC(N)=O)NC(=O)[C@H](CCC(=O)O)NC(=O)[C@H](C)NC(=O)[C@@H](NC(=O)[C@H](CNC(=O)c1cc(S(=O)(=O)F)ccc1C)NC(C)=O)[C@@H](C)CC)C(=O)NCC(=O)N[C@@H](CC(=O)O)C(=O)N[C@@H](CCCNC(=N)N)C(=O)N[C@@H](Cc1ccccc1)C(N)=O` (Ac-[Dap](X1)IAEQLRRIGDRF-NH2), for which the results for the 50% inhibitory concentration (IC50) in data set [1] and in [6] were 19.1 nM and greater than 1000 nM, respectively. The outcome in data set [3] and in data set [8] was inactive. Besides, the half-life in data set [4] is greater than 3.5 h. Besides, in data set [5], the remaining at 3.5 h was greater than 80%. Further, the Ki in data set [9] turned out to be 37 nM. In addition, the result in data set [10] and in data set [11] was Active. Besides, in [13], the Kinact was 1.16 min⁻¹.

In the case of `CCCC[C@H](NC(=O)[C@H](C)NC(=O)[C@H](CC(=O)O)NC(=O)CNC(=O)[C@@H](NC(=O)[C@H](CCCNC(=N)N)NC(=O)[C@H](CCCNC(=N)N)NC(=O)[C@H](CC(C)C)NC(=O)[C@H](C)NC(=O)[C@H](CCC(N)=O)NC(=O)[C@H](C)NC(=O)[C@@H](NC(=O)[C@H](C)N)[C@@H](C)CC)[C@@H](C)CC)C(=O)O` (H-AIAQALRRIGDA[Nle]-OH), in data set [1], the IC50 stood at 1600 nM.

In the case of `CCC(NC(=O)[C@H](CCC(N)=O)NC(=O)[C@H](C)NC(=O)[C@@H](NC(=O)[C@H](C)N)[C@@H](C)CC)C(=O)N[C@@H](CC(C)C)C(=O)N[C@@H](CCCNC(=N)N)C(=O)N[C@@H](CCCNC(=N)N)C(=O)N[C@H](C(=O)NCC(=O)N[C@@H](CC(=O)O)C(=O)N[C@@H](C)C(=O)N[C@@H](Cc1ccccc1)C(=O)O)[C@@H](C)CC` (stereo partly specified) (H-AIAQ[ξAbu]LRRIGDAF-OH), the IC50 in [1] amounted to 1300 nM.

In the case of `CC[C@H](C)[C@H](NC(=O)[C@H](CCCNC(=N)N)NC(=O)[C@H](CCCNC(=N)N)NC(=O)[C@H](CC(C)C)NC(=O)[C@H](CCO)NC(=O)[C@H](CCC(N)=O)NC(=O)[C@H](C)NC(=O)[C@H](CC(C)C)NC(=O)[C@H](C)N)C(=O)NCC(=O)N[C@@H](CC(=O)O)C(=O)N[C@@H](C)C(=O)N[C@@H](Cc1ccccc1)C(=O)O` (H-ALAQ[hSer]LRRIGDAF-OH), in [1], the IC50 turned out to be 3000 nM.

With Ac-AIAEALRRIGDAF-NH2, the IC50 in [1] is 261 nM.

In the case of H-AIAEQLRRIGDAF-NH2, the IC50 in data set [1] was determined as 313 nM. This IC50 and that of the compound before are within 1.5-fold of each other.

For the compound H-AIAQALRRIGDAF-OH, the IC50 in [1] is 2200 nM.

In [1], H-AIAQALRRIGDAL-OH showed an IC50 of 1200 nM. This IC50 is about 1.8-fold lower than that of the compound before.

In data set [1], H-AIAQALRRIGDAY-OH displayed an IC50 greater than 3600 nM.

Compound H-ALAQALREIGDAR-OH yielded an IC50 in [1] greater than 10000 nM.

Source of the values: ChEMBL document CHEMBL5055620, “Design, Synthesis, and Structural Characterization of Lysine Covalent BH3 Peptides Targeting Mcl-1” (J Med Chem, 2021).
